Published values pooled from the literature.
Each line is one published result; the experiments were not run side by side.
CDK4 with cyclin D3: Cyclin-dependent kinase 4, with cyclin D3 (CDK4, Homo sapiens, UniProt P11802)
CDK4: Cyclin-dependent kinase 4 (CDK4, Homo sapiens, UniProt P11802)
CDK4 with cyclin D1: Cyclin-dependent kinase 4, with cyclin D1 (CDK4, Homo sapiens, UniProt P11802)

Compound | target | test | conditions | quantity | value
Cc1ccc(NC(=O)c2ccc(C)c(C(F)(F)F)c2)cc1C#Cc1nn(C2CCC(O)CC2)c2ncnc(N)c12 (stereo not drawn) | CDK4 with cyclin D3 | cell-free assay | 10 µM | remaining signal | 86%
N#CCCc1ccc2c(c1)-c1[nH]c3ccc([N+](=O)[O-])cc3c1CC(=O)N2 | CDK4 with cyclin D3 | cell-free assay | 0.5 µM | remaining signal | 25.9%
F[C@@H]1CCN(c2nccc(-c3cnn4ncccc34)n2)C1 | CDK4 | binding | 1 µM | remaining binding | 100%
O=C(c1ccc(Cl)c(Cl)c1)[C@H]1Cc2c(cc([N+](=O)[O-])cc2[N+](=O)[O-])[C@@H](O)[C@@]12C(=O)Nc1ccccc12 | CDK4 | cell-free assay, inhibitor, TR-FRET | 1 µM | inhibition | 35.6%
CNC(=O)Nc1ccc2c(c1)[C@@]1(CC2)OC(=O)N(CC(=O)N(Cc2ccc(F)cc2)[C@@H](C)C(F)(F)F)C1=O | CDK4 | cell-free assay, competition with immobilised ligand | 1 µM | remaining binding | 73%
CC(C)(C)c1nc2c(s1)c1nc(N)ncc1c1ccc(NS(=O)(=O)c3c(F)cccc3F)c(F)c12 | CDK4 with cyclin D1 | enzyme activity, inhibitor, radiometric | 1 µM | remaining activity | 88%
Cc1cnc(NC2CCOCC2)nc1-n1cnc(C(=O)NC(CN)c2cc(F)cc(Cl)c2)c1 (stereo not drawn) | CDK4 with cyclin D3 | enzyme activity, inhibitor, radiometric | 1 µM | remaining activity | 6%
COc1cccc(CNC(=O)c2nc3scc(COCc4ccc(C(=O)O)cc4)c3c(=O)[nH]2)c1 | CDK4 with cyclin D3 | cell-free assay, competition with immobilised ligand | 1 µM | remaining binding | 91.1%
Cc1ccc(C(=O)NCc2ccsc2)cc1C#Cc1cn(C(C)C)c2ncnc(N)c12 | CDK4 with cyclin D3 | enzyme activity, inhibitor | 1 µM | activity vs control | 92%
CS(=O)(=O)CCNCc1ccc(-c2ccc3ncnc(Nc4ccc(OCc5cccc(F)c5)c(Cl)c4)c3c2)o1 | CDK4 with cyclin D3 | cell-free assay | 0.5 µM | remaining signal | 104%
CC1CCCN1c1nccc(-c2cnn3ncccc23)n1 (stereo not drawn) | CDK4 | binding | 1 µM | remaining binding | 100%
O=C(Nc1cnc(Oc2ccc(F)cc2)nc1)N1CCc2ncccc2[C@@H]1c1ccc(F)cc1 | CDK4 with cyclin D1 | cell-free assay, competition with immobilised ligand | 1 µM | remaining binding | 100%
Nc1ncnc2occ(-c3ccc(NC(=O)Nc4cc(C(F)(F)F)ccc4F)cc3)c12 | CDK4 with cyclin D3 | cell-free assay, inhibitor | 20 µM | remaining signal | 51%
COc1cc2c(cc1OC)-c1[nH]nc(Nc3cccc(F)c3)c1C2 | CDK4 with cyclin D1 | cell-free assay | 0.5 µM | remaining signal | 93.9%
O=C(NC[C@@H]1[C@H]2CN(C(=O)OCc3cc(C(F)(F)F)cc(C(F)(F)F)c3)C[C@@H]12)c1ccc2[nH]nnc2c1 | CDK4 with cyclin D1 | cell-free assay, competition with immobilised ligand | 1 µM | remaining binding | 100%
COc1ccc(C(=O)[C@H]2Cc3c(cc([N+](=O)[O-])cc3[N+](=O)[O-])[C@H](O)[C@]23C(=O)Nc2ccccc23)cc1 | CDK4 | cell-free assay, inhibitor, TR-FRET | 1 µM | inhibition | 18.4%
CCN(CC)CCNC(=O)c1c(C)[nH]c(/C=C2\C(=O)Nc3ccc(F)cc32)c1C | CDK4 with cyclin D3 | cell-free assay | 0.5 µM | remaining signal | 93%
O=C(NCc1ncc(C(F)(F)F)cc1Cl)c1ccc2c(c1)C1(CCS(=O)(=O)CC1)[C@H](C1CC1)N2S(=O)(=O)c1ccc(F)cc1 | CDK4 with cyclin D3 | cell-free assay, competition with immobilised ligand | 1 µM | remaining binding | 88%
CN(CCCC(F)(F)F)c1nccc(-c2cnn3ncccc23)n1 | CDK4 with cyclin D3 | binding | 1 µM | remaining binding | 100%
CSc1cccnc1N1CCN(Cc2nc3ccccc3[nH]2)CC1 | CDK4 with cyclin D3 | cell-free assay, competition with immobilised ligand | 1 µM | remaining binding | 82%

Compound | target | test | conditions | quantity | value
O=C1Nc2ccc(Cl)cc2C1=Cc1cc(Cl)c(O)c(Cl)c1 | CDK4 with cyclin D1 | cell-free assay | 0.5 µM | remaining signal | 94.7%
O=C(c1ccccc1)[C@H]1Cc2c(cc([N+](=O)[O-])cc2[N+](=O)[O-])[C@@H](O)[C@@]12C(=O)Nc1ccccc12 | CDK4 | cell-free assay, inhibitor, TR-FRET | 1 µM | inhibition | 39.5%
CN1CCN(c2cnc3c(C4CCN(C(=O)c5ccc(OC(F)(F)F)cc5N)CC4)ncnc3c2)CC1 | CDK4 | cell-free assay, competition with immobilised ligand | 1 µM | remaining binding | 100%
O=C(c1ccccc1F)[C@H]1Cc2c(cc([N+](=O)[O-])cc2[N+](=O)[O-])[C@@H](O)[C@@]12C(=O)Nc1ccccc12 | CDK4 | cell-free assay, inhibitor, TR-FRET | 1 µM | inhibition | 38.9%
CC(C)(O)[C@H]1CC[C@H](Nc2ccc3ncc(-c4cccc(C(F)(F)F)c4)n3n2)CC1 | CDK4 with cyclin D1 | enzyme activity, inhibitor | 1 µM | remaining activity | 90.5%
O=C1NC(=O)c2cc(Nc3ccc(F)cc3)c(Nc3ccc(F)cc3)cc21 | CDK4 with cyclin D3 | cell-free assay | 0.5 µM | remaining signal | 99%
O=C(c1ccc(F)cc1)[C@H]1Cc2c(cc([N+](=O)[O-])cc2[N+](=O)[O-])[C@H](O)[C@]12C(=O)Nc1ccccc12 | CDK4 | cell-free assay, inhibitor, TR-FRET | 1 µM | inhibition | 23.2%
CCOCCn1cc(C(=O)Nc2ccc(-n3nc(-c4cccnc4)cc3C(F)(F)F)cn2)ccc1=O | CDK4 | cell-free assay, competition with immobilised ligand | 1 µM | remaining binding | 87%
COc1ccc(OC)c2c(=S)c3ccccc3[nH]c12 | CDK4 with cyclin D1 | cell-free assay | 0.5 µM | remaining signal | 93.5%
COc1ccnn2ncc(-c3ccnc(N(C)C)n3)c12 | CDK4 with cyclin D3 | binding | 1 µM | remaining binding | 69%
Oc1cccc(-c2nc(N3CCOCC3)c3oc4ncccc4c3n2)c1 | CDK4 with cyclin D1 | cell-free assay | 0.5 µM | remaining signal | 102%
O=C(c1ccc(Br)cc1)[C@H]1Cc2c(cc([N+](=O)[O-])cc2[N+](=O)[O-])[C@H](O)[C@]12C(=O)Nc1ccccc12 | CDK4 | cell-free assay, inhibitor, TR-FRET | 1 µM | inhibition | 18.6%
Cc1sc(C(=O)NC2COC2)cc1-n1cc(NC(=O)Nc2c(F)cccc2Cl)cn1 | CDK4 with cyclin D1 | enzyme activity, inhibitor | 10 µM | remaining activity | 78%
CN(C)c1nccc(-c2cnn3ncccc23)n1 | CDK4 | binding | 1 µM | remaining binding | 92%
O=C(Nc1cnn(-c2csc(C(=O)NC3COC3)c2)c1)Nc1ccccc1Cl | CDK4 with cyclin D3 | enzyme activity, inhibitor | 5 µM | remaining activity | 98.2%
CN(C)c1nccc(-c2cnc3ncccn23)n1 | CDK4 | binding | 1 µM | remaining binding | 71%
CC(C)(C)c1nc(-c2cccc(NS(=O)(=O)c3c(F)cccc3F)c2F)c(-c2ccnc(N)n2)s1 | CDK4 with cyclin D3 | enzyme activity, inhibitor, radiometric | 1 µM | remaining activity | 119%
C[C@@H]1CCN(c2nccc(-c3cnn4ncccc34)n2)C1 | CDK4 with cyclin D3 | binding | 1 µM | remaining binding | 76%
O=C(Nc1cnn(-c2csc(C(=O)NC3COC3)c2)c1)Nc1c(F)cccc1Cl | CDK4 with cyclin D1 | enzyme activity, inhibitor | 5 µM | remaining activity | 90.3%
